PMC11315854 (Drugs in R&D, 2024)
Read-outs that look alike come from different tables or passages of the source.

Experiments:
[1] = Mouse pharmacokinetic model; assay type: in vivo, mice
Procedure, shortened: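 Mean plasma concentration–time data from nude mice given single oral 1, 5 or 10 mg/kg (n = 27 per dose), taken from earlier work. Sampling pre-dose and at 0.083–24 h. Linear one-compartment model with first-order oral absorption fitted simultaneously across doses to estimate ka, CL/F and V/F, with RSE%.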

[2] = Patient population pharmacokinetic model; assay type: in vivo, human
Procedure, shortened: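 Phase 1 3+3 dose-escalation patients. Single oral dose on day 1, 1-week washout, then QD, 3-weeks-on/1-week-off, or QW. Plasma sampled intensively in cycle 1 and pre-dose in later cycles. Assayed by LC–MS/MS (LLOQ 0.5 ng/mL). Two-compartment nonlinear mixed-effects model with first-order absorption, exponential IIV and proportional residual error, fitted in NONMEM.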

pAkt (serine 473) = assay type: in vivo, mice
pAkt [3] = assay type: in vivo, human; conditions: patients
Procedure, shortened: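 Blood drawn pre-dose and 1, 3, 8 and 24 h post-dose on day 1 from phase 1 patients (n = 37). pAkt in platelet-rich plasma measured by MSD assay and expressed as % of baseline. Concentrations predicted from individual population-PK parameters. Indirect response model (inhibition of pAkt formation) fitted, with Imax and γ1 fixed at 1, proportional error and IIV on IC50.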

[4] = test system: 786-O human renal cell adenocarcinoma (RCC) xenografts; assay: Integrated PK–PD–efficacy model, tumor volume in 786-O xenograft mice; assay type: in vivo; conditions: 786-O xenografts
Procedure, shortened: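 Female beige nude XID mice bearing subcutaneous 786-O tumour fragments. Grouped at 100–300 mm3 (mean 181 mm3). Dosed PO QD for 17 days in MCT (0.5% methylcellulose, 0.2% Tween 80), vehicle or 0.008–11 mg/kg, n = 6. Caliper volumes taken pre-dose and at 72–408 h. Inhibition predicted from mouse PK and PK–PD models. All groups fitted simultaneously to growth/shrinkage model with sigmoid Ks.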

advanced solid tumors = assay type: in vivo, human
Procedure, shortened: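 Phase 1 dose-escalation patients with advanced solid tumours or NHL, oral 2–200 mg (QD, 3-weeks-on/1-week-off, or QW). Lesions imaged by CT or MRI at baseline, after cycles 1 and 2, then every two cycles. Tumour size linked to predicted %pAkt inhibition via growth/shrinkage model with sigmoid Ks. Individual PK and dosing records used, with individual or typical IC50. All doses fitted simultaneously.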

Unbound fraction in mice = assay type: in vitro ADME; conditions: mouse, plasma
[5] = Unbound fraction in humans; assay type: in vitro ADME; conditions: human, plasma
pAkt [6] = conditions: patients, doses ≥ 16 mg; cited from earlier work
786-O cell line = conditions: in vitro, cancer cell lines; cited from earlier work
Gli mRNA = conditions: preclinical models of the hedgehog pathway; cited from earlier work
[7] = nude mice, single PO 1, 5 and 10 mg/kg, one-compartment model

## Cc1c(CN2CCN(C(=O)[C@H](C)O)CC2)sc2c(N3CCOCC3)nc(-c3cnc(N)nc3)nc12 [apitolisib]
[1]; mice, PO 1, 5 and 10 mg/kg
  linearity of pharmacokinetics over the range of doses tested: linear
[1]; [7]
  absorption rate constant (ka), estimate (RSE%): 1.1 (36.4%) h^−1
  apparent volume of distribution after oral dosing (V/F), estimate (RSE%): 1.13 (17.3%) L/kg
[1]; nude, mouse, plasma, oral
  k el: 8.33e-05 s⁻¹
[2]; human, plasma, oral
  k el: 2.78e-05 s⁻¹
[2]; human, plasma, po
  CL/F: 5.07 mL/min/kg
[2]; patients, assuming reference body weight of 70 kg
  body-weight-normalized apparent volume of the central compartment (V1/F): 3.01 L/kg
[2]; patients, n = 146, oral dosing
  absorption lagged time estimate (RSE%): 0.465 (0.43%) h
  absorption rate constant (ka), population typical value (RSE%): 3.35 (16.8%) h^−1
  apparent intercompartmental clearance (CLd/F), population typical value (RSE%): 5.93 (8.53%) L/h
[2]; patients, n = 146, oral dosing, two-compartment model
  apparent oral clearance (CL/F), population typical value (RSE%): 21.3 (4.28%) L/h
pAkt (serine 473); 786-O tumor-bearing mice, single oral 0.3 mg/kg
  pAkt reduction in tumor: very weak
pAkt (serine 473); 786-O tumor-bearing mice, single oral 3 mg/kg
  duration of sustained pAkt suppression in tumor: 6 h
pAkt (serine 473); 786-O tumor-bearing mice, single oral 10 mg/kg
  duration of sustained pAkt suppression in tumor: 12 h
pAkt (serine 473); 786-O tumor-bearing mice, single oral 0.3, 3 and 10 mg/kg
  effect on pAkt in tumors across doses: dose-dependent decrease
pAkt (serine 473); 786-O xenograft mice, tumor tissue pAkt
  kin (rate of biomarker production): 88,698 %/h
pAkt (serine 473); 786-O xenograft mice, fixed in model
  Imax (maximum inhibition of %pAkt): 1 (fix)
pAkt (serine 473); 786-O xenograft mice, kout = kin/%pAkt(0), baseline 100%
  kout (first-order rate constant describing biomarker loss): 886.98 h⁻¹
pAkt [3]; platelet-rich plasma pAkt
  kin (rate of biomarker production): 88,699 %/h
pAkt [3]; platelet-rich plasma, 2–70 mg
  effect on pAkt in plasma with increasing doses: dose-dependent decrease
pAkt [3]; platelet-rich plasma, doses ≥ 12 mg
  peak suppression of the platelet pAkt: 90%
pAkt [3]; fixed in model
  Imax (maximum inhibition of %pAkt): 1 (fix)
pAkt [3]; kout = kin/%pAkt(0), baseline 100%
  kout (first-order rate constant describing biomarker loss): 886.99 h⁻¹
[4]
  Kmax (maximum value of tumor shrinkage rate constant Ks): 0.0194 h⁻¹
[4]; QD PO 17 days, 0.008–11 mg/kg
  Kg (net tumor growth rate constant): 0.0057 h⁻¹
[4]; pAkt in tumor tissue
  KI50 (I where Ks is 50% of Kmax): 67.2 %pAKT inhibition
[4]; tumor tissue pAkt
  constant pAkt inhibition necessary to achieve tumor stasis (Ks = Kg): 61%
Advanced solid tumors; patients with advanced solid tumors
  Kmax (maximum value of tumor shrinkage rate constant Ks): 0.0142 1/week
Advanced solid tumors; patients with advanced solid tumors, 2–200 mg
  Kg (net tumor growth rate constant): 0.0097 1/week
Advanced solid tumors; patients, pAkt in surrogate plasma
  KI50 (I where Ks is 50% of Kmax): 58.0 %pAKT inhibition
Advanced solid tumors; patients, platelet-rich plasma pAkt
  constant pAkt inhibition necessary to achieve tumor stasis (Ks = Kg): 65%
Unbound fraction in mice
  fraction unbound: 0.294
[5]
  fraction unbound: 0.388
pAkt [6]
  reduction in platelet-rich plasma PD markers, including pAkt: ≥ 90%
786-O cell line
  responsiveness of 786-O cell line compared with other tumor types such as MCF-7: less responsive

## CS(=O)(=O)c1ccc(C(=O)Nc2ccc(Cl)c(-c3ccccn3)c2)c(Cl)c1 [vismodegib]
Gli mRNA
  minimum Gli mRNA inhibition needed for tumor growth inhibition: ~50%
